# Experimental data as given in PMC2685098 (Nucleic Acids Research, 2009).
# Positions count from the first letter of the chain named. Like-named read-outs stand apart in the source and are kept apart here.
# B1: mutant histone H3 peptide (1-10) H3R8AK4me0 (peptide)
# peptide: ARTKQTAAKS
# B2: non-modified histone H3 tail peptide H3K4me0 (residues 1-10) (peptide)
# peptide: ARTKQTARKS
# Tests used:
# AIRE-PHD1 wild type [1] = biological target: T1, AIRE-PHD1 wild type (Homo sapiens, UniProt O43918); experiment: Isothermal titration calorimetry; assay type: binding; conditions: for ΔG / −TΔS: AIRE-PHD1 wt, ITC 23°C, pH 7.2, duplicate, ND = not detectable
# T1 sequence (O43918 293-354): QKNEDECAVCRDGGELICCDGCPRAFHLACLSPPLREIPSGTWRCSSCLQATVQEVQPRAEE
# [2] = biological target: first PHD finger of autoimmune regulator (AIRE-PHD1), wild type (human) (UniProt O43918); experiment: other fluorescence titration
# [3] = biological target: first PHD finger of autoimmune regulator (AIRE-PHD1), wild type (human) (UniProt O43918); experiment: ITC
# GST-AIRE-PHD1 = experiment: Peptide pull-down / in vitro binding assays; set-up: species or system human; conditions: in vitro: fluorescence titrations, ITC and peptide pull-down assays
# AIRE-PHD1 wild type [4] = biological target: T1, AIRE-PHD1 wild type; experiment: Tryptophan fluorescence titration; assay type: binding
# AIRE-PHD1 Glu298Ala [5] = biological target: T2, AIRE-PHD1 Glu298Ala (Homo sapiens, UniProt O43918, E298A); experiment: Isothermal titration calorimetry; assay type: binding; conditions: AIRE-PHD1 Glu298Ala mutant, ITC 23°C, pH 7.2
# T2 sequence (O43918 293-354 E298A): T1 sequence (O43918 293-354) with E6A
# Procedure, shortened: (§1)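 Recombinant AIRE-PHD1 (Gln293–Glu354) point mutants, made by overlap-extension PCR and mass-verified by MALDI, at 40–85 μM in 20 mM phosphate, 150 mM NaCl, 2 mM β-mercaptoethanol, 50 μM ZnCl2, pH 7.2. Synthetic H3 1–10 peptides (0.54–2.5 mM) were injected 28–57 times at 15 min spacing, 23°C, stirring 307 rpm. Heats were corrected for dilution and fitted to a one-site model by nonlinear least squares. Run in duplicate.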
# AIRE-PHD1 Asp304Ala [6] = biological target: T3, AIRE-PHD1 Asp304Ala (Homo sapiens, UniProt O43918, D304A); experiment: Isothermal titration calorimetry; assay type: binding; conditions: AIRE-PHD1 Asp304Ala mutant, ITC 23°C, pH 7.2
# T3 sequence (O43918 293-354 D304A): T1 sequence (O43918 293-354) with D12A
# Procedure, shortened: as §1
# AIRE-PHD1 Glu307Ala [7] = biological target: T4, AIRE-PHD1 Glu307Ala (Homo sapiens, UniProt O43918, E307A); experiment: Isothermal titration calorimetry; assay type: binding; conditions: AIRE-PHD1 Glu307Ala mutant, ITC 23°C, pH 7.2
# T4 sequence (O43918 293-354 E307A): T1 sequence (O43918 293-354) with E15A
# Procedure, shortened: as §1
# AIRE-PHD1 wild type [8] = biological target: T1, AIRE-PHD1 wild type; conditions: AIRE-PHD1 wt, ITC; previous experiments; ref [22]; cited from earlier work
# [9] = biological target: T5, first PHD finger of autoimmune regulator (AIRE-PHD1), wild type (human, UniProt O43918 293-354); experiment: other fluorescence titration
# T5 sequence (looked up): T1 sequence (O43918 293-354)
# [10] = biological target: T5, first PHD finger of autoimmune …; experiment: ITC
# AIRE-PHD1 Glu298Ala [11] = biological target: T6, AIRE-PHD1 Glu298Ala (human, UniProt O43918 293-354, Glu298Ala); experiment: other fluorescence titration
# T6 sequence (looked up): T1 sequence (O43918 293-354) with E6A
# AIRE-PHD1 Asp304Ala [12] = biological target: T7, AIRE-PHD1 Asp304Ala (human, UniProt O43918 293-354, Asp304Ala); experiment: other fluorescence titration
# T7 sequence (looked up): T1 sequence (O43918 293-354) with D12A
# AIRE-PHD1 Glu307Ala [13] = biological target: T8, AIRE-PHD1 Glu307Ala (human, UniProt O43918 293-354, Glu307Ala); experiment: other fluorescence titration
# T8 sequence (looked up): T1 sequence (O43918 293-354) with E15A
# AIRE-PHD1 Glu298Ala [14] = biological target: T6, AIRE-PHD1 Glu298Ala; experiment: ITC
# AIRE-PHD1 Asp304Ala [15] = biological target: T7, AIRE-PHD1 Asp304Ala; experiment: ITC
# AIRE-PHD1 Glu307Ala [16] = biological target: T8, AIRE-PHD1 Glu307Ala; experiment: ITC
molecule,measurement,setting,value
C[C@H](N)C(=O)N[C@@H](CCCNC(=N)N)C(=O)N[C@H](C(=O)N[C@@H](CCCCN)C(=O)N[C@@H](CCC(N)=O)C(=O)N[C@H](C(=O)N[C@@H](C)C(=O)N[C@@H](C)C(=O)N[C@@H](CCCCN)C(=O)N[C@@H](CO)C(=O)O)[C@@H](C)O)[C@@H](C)O [H3R8AK4me0],ΔG,AIRE-PHD1 wild type [1],-5.8 ± 0.3 kcal/mol
same,−TΔS,AIRE-PHD1 wild type [1],1.6 ± 0.3 kcal/mol
"histone H3 peptide (1-10) phosphorylated at S10, H3S10PhK4me0",Kd,[2],7.6 µM
same,Kd,[3],24.7 µM
"H3R2me2asK4me0: H3 1-10 peptide, asymmetric di-methylation of R2",AIRE-PHD1 binding (in words),GST-AIRE-PHD1,strongly reduced AIRE-PHD1 binding
C[C@H](N)C(=O)N[C@@H](CCCNC(=N)N)C(=O)N[C@H](C(=O)N[C@@H](CCCCN)C(=O)N[C@@H](CCC(N)=O)C(=O)N[C@H](C(=O)N[C@@H](C)C(=O)N[C@@H](CCCNC(=N)N)C(=O)N[C@@H](CCCCN)C(=O)N[C@@H](COP(=O)(O)O)C(=O)O)[C@@H](C)O)[C@@H](C)O [H3S10Ph K4me0],Kd,AIRE-PHD1 wild type [4],7.6 ± 1.2 µM
same,Kd,AIRE-PHD1 wild type [1],24.7 ± 0.2 µM
same,ΔG,AIRE-PHD1 wild type [1],-6.3 ± 0.1 kcal/mol
same,−TΔS,AIRE-PHD1 wild type [1],3.3 ± 0.1 kcal/mol
C[C@H](N)C(=O)N[C@@H](CCCNC(=N)N)C(=O)N[C@H](C(=O)N[C@@H](CCCCN)C(=O)N[C@@H](CCC(N)=O)C(=O)N[C@H](C(=O)N[C@@H](C)C(=O)N[C@@H](CCCNC(=N)N)C(=O)N[C@@H](CCCCN)C(=O)N[C@@H](CO)C(=O)O)[C@@H](C)O)[C@@H](C)O [H3K4me0],ΔG,AIRE-PHD1 Glu298Ala [5],-5.9 ± 0.1 kcal/mol
same,ΔH,AIRE-PHD1 Glu298Ala [5],-7.2 ± 0.1 kcal/mol
same,−TΔS,AIRE-PHD1 Glu298Ala [5],1.3 ± 0.1 kcal/mol
same,ΔG,AIRE-PHD1 Asp304Ala [6],-5.2 ± 0.4 kcal/mol
same,ΔH,AIRE-PHD1 Asp304Ala [6],-5.3 ± 0.4 kcal/mol
same,−TΔS,AIRE-PHD1 Asp304Ala [6],0.1 ± 0.4 kcal/mol
same,ΔG,AIRE-PHD1 Glu307Ala [7],-5.9 ± 0.1 kcal/mol
same,ΔH,AIRE-PHD1 Glu307Ala [7],-6.7 ± 0.1 kcal/mol
same,−TΔS,AIRE-PHD1 Glu307Ala [7],0.7 ± 0.1 kcal/mol
same,ΔG,AIRE-PHD1 wild type [8],-7.1 ± 0.1 kcal/mol
same,ΔH,AIRE-PHD1 wild type [8],-9.3 ± 0.1 kcal/mol
same,−TΔS,AIRE-PHD1 wild type [8],2.2 ± 0.1 kcal/mol
"histone H3 peptide (1-10) mono-methylated at R2, H3R2me1K4me0",Kd,[2],248 µM
same,Kd,[3],199 µM
same,dH,[3],-4.6 kcal/mol
B1,Kd,[9],52.8 ± 4.9 µM
same,Kd,[10],55.9 µM
same,dH,[10],-7.3 ± 0.3 kcal/mol
B2,Kd,AIRE-PHD1 Glu298Ala [11],28.1 ± 2.1 µM
same,Kd,AIRE-PHD1 Asp304Ala [12],80 µM
same,Kd,AIRE-PHD1 Glu307Ala [13],19 ± 2.4 µM
same,Kd,AIRE-PHD1 Glu298Ala [14],43.4 ± 0.5 µM
same,dH,AIRE-PHD1 Glu298Ala [14],-7.2 ± 0.1 kcal/mol
same,Kd,AIRE-PHD1 Asp304Ala [15],123 ± 6.7 µM
same,dH,AIRE-PHD1 Asp304Ala [15],-5.3 ± 0.4 kcal/mol
same,Kd,AIRE-PHD1 Glu307Ala [16],40.6 ± 0.5 µM
same,dH,AIRE-PHD1 Glu307Ala [16],-6.7 ± 0.1 kcal/mol
